# PubChem BioAssay AID1046 (PCMD, 2008)
# The campaign covered roughly 220,000 compounds. About 560 (0.25%) were called active. This is one part of a sample in which actives are shown more often than they occur. Values without a mark were called inactive.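 How the source made its calls: active means inhibition at or above 40%; inactive means inhibition below 40%.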
# Molecular target: Prothrombin (Homo sapiens) (UniProt P00734)
# Experiment: blockers of thrombin peptide substrate cleavage – biochemical, 1536-well, fluorogenic AMC substrate, counter-screen for coagulation protease inhibitor project, primary screen (AID 1046);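 further: 0% = enzyme with no compound and 100% = wells without enzyme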
# Conditions: alpha-thrombin, Boc-VPR-AMC fluorogenic substrate cleavage; at 5 µM; active compounds read high
# In short: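 Material: human alpha-thrombin protein. Incubation: reaction at ambient temperature. Technique: fluorescence of released AMC, ex 355 nm, em 460 nm. Control set: no-compound enzyme wells and no-enzyme blanks. Also added: Boc-VPR-AMC substrate, 15 µM final. Buffer or medium: pH 7.5 Tris (50 mM) with NaCl 150 mM, Tween 20 0.05%.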
row,SMILES,inhibition
1,COCC(=O)Nc1cc(C(=O)OC)cc(C(=O)OC)c1,0.93%
2,O=C(CSc1nc2ccccc2s1)Nc1ccc(C(=O)O)cc1,-1.16%
3,CCn1cc(CNC(=O)c2cc([N+](=O)[O-])c(C)c([N+](=O)[O-])c2)cn1,-0.78%
4,COc1ccc(CNC(=O)CN(Cc2ccc(Cl)cc2)S(C)(=O)=O)cc1,-2.34%
5,CCCC(=O)OCC(=O)Nc1cc(Cl)ccc1[N+](=O)[O-],-3.57%
6,Cc1nc(N2CCCC2C(=O)O)c2oc3ccccc3c2n1 (stereo unspecified),2.84%
7,CN(C)C(CNC(=O)c1cccc(C#N)c1)c1ccco1 (stereo unspecified),-12.4%
8,Cc1[nH]c2ccccc2c1-c1ccc(Cl)nn1,1.85%
9,Cc1nc(SCC(=O)N2CCc3ccccc3C2)c2c(C)c(C)sc2n1,103% (active)
10,CS(=O)(=O)n1nc(-c2ccccc2)nc1NCc1ccco1,-2.92%
11,Cc1ccc(NC(=O)C2CCCN(S(=O)(=O)c3c(C)noc3C)C2)c(C)c1 (stereo unspecified),-4.66%
12,COc1ccc(OC)c(-n2c(-c3ccn[nH]3)n[nH]c2=S)c1,-4.83%
13,Cc1ccc(NC(=O)c2ccn(C(=O)Nc3ccccc3)n2)c(C)c1,1.51%
14,COC(=O)C(NS(=O)(=O)c1ccc(F)cc1)c1ccccc1 (stereo unspecified),5.5%
15,CC(=O)NCCC(=O)Nc1nc(C)c(Cc2ccc3c(c2)OCO3)s1,-4.26%
16,CCc1ccc(CNC(=O)CCc2nc(-c3cccs3)no2)cc1,6.55%
17,COc1c(C)cc(C(=O)C2CCCN(S(=O)(=O)c3c(C)noc3C)C2)cc1C (stereo unspecified),41.9% (active)
18,COC(=O)Cn1cc(C(=O)c2cccs2)c2ccccc21,47% (active)
19,Cc1nnc(N/N=C/c2cccs2)[nH]c1=O,-0.86%
20,O=c1[nH]n(-c2ccc([N+](=O)[O-])cc2)c(=O)c2ccccc12,-6.59%
21,COC(=O)c1onc(-c2c(OC)cc(OC)cc2OC)c1C(=O)OC,1.99%
22,Cc1ccc(S(=O)(=O)CC(=O)Nc2c(C)n(C)n(-c3ccccc3)c2=O)cc1,46.1% (active)
23,CN1CCN(C(=O)C2C3C=CC(C3)C2C(=O)O)CC1 (stereo unspecified),-0.84%
24,C=CCN(C(=O)Nc1ccc2c(c1)nc(C)n2C)c1ccccc1,43.6% (active)

row,SMILES,inhibition
1,O=C(Nc1ccccc1F)c1ccc(Cn2cc(Br)cn2)cc1,0.95%
2,O=C(Nc1n[nH]c(C(F)(F)F)n1)c1cccs1,5%
3,CCS(=O)(=O)N1Cc2ccccc2CC1C(=O)Nc1nc2ccc(F)cc2s1 (stereo unspecified),-4.77%
4,CN(C(=O)CSc1nnc(Nc2ccccc2)s1)C1CCS(=O)(=O)C1 (stereo unspecified),-0.79%
5,O=C(CSc1ccc([N+](=O)[O-])cn1)Nc1ccc(N2CCOCC2)c(Cl)c1,-6.75%
6,CN(Cc1ccccn1)Cc1nc(-c2ccc(Cl)cc2)no1,57.7% (active)
7,COc1ccc(C/C(C)=N/NC(=O)c2cc(C)oc2C)cc1,0.98%
8,O=C(Cc1ccccc1)N1N=C(c2ccncc2)CC1(O)C(F)(F)F (stereo unspecified),2.25%
9,N/C(=N\OS(=O)(=O)c1cccc([N+](=O)[O-])c1)c1ccncc1,-6.25%
10,COCCOC(=O)c1c(C)oc2cc(Br)c(OCC(N)=O)cc12,-6.6%
11,Cc1nnc(SCC(=O)N2CCOCC2)[nH]c1=O,-2.64%
12,O=C(NC1CCN(Cc2ccccc2)CC1)c1cc(Br)c(Br)[nH]1,1.26%
13,COc1ccccc1NC(=O)c1cc(Cl)nnc1Cl,-8.6%
14,COc1ccc(-n2c(O)c(C=NCC(c3ccco3)N3CCCC3)c3ccccc3c2=O)cc1OC (stereo unspecified),1.85%
15,COC(=O)c1cccc(NC(=O)CN2CCC(NC(=O)c3cc(OC)c(OC)c(OC)c3)CC2)c1,-1.04%
16,CC1(OC(=O)CCc2ccccc2)C(=O)C=C2C=C(c3ccc(C#N)cc3)N(CCc3ccccn3)C=C2C1=O (stereo unspecified),-12.4%
17,CCc1nnc(NC(=O)CCC(=O)NCc2ccccc2OC)s1,2.56%
18,COc1ccc(-c2nn(C)c(=O)c3ccccc23)cc1CNC(=O)C1CCCCC1,70.8% (active)
19,C/C(=N/NC(=O)c1ccc(NC(=O)c2ccc(F)cc2)cc1)c1ccccc1,3.8%
20,CC(=O)OCCOCn1cnn2c(=O)c(Br)c(C)nc12,0.26%
21,O=C(CSc1cccc[n+]1[O-])c1ccc(Cl)cc1,-1.76%
22,CCn1c(-c2cccnc2Cl)nc2cc(C)c(C)cc21,0.78%
23,Cc1ccc(S(=O)(=O)N(C)C)cc1NC(=O)/C=C/c1cccs1,-6.43%
24,CCn1ncc(CNC(=O)C2(C)CC2(Br)Br)c1C (stereo unspecified),-5.28%

row,SMILES,inhibition
1,CC1=NCCN1S(=O)(=O)c1cccc([N+](=O)[O-])c1,2.02%
2,CCC(C)[C@@H](C(=O)N1CCNCC1)n1cc(CCCCN)nn1 (stereo partly specified),-2.39%
3,O=C(CCCOc1ccc(Cl)cc1Cl)NNC(=O)C1CCC1,-6.08%
4,CCCN(CCC)c1c([N+](=O)[O-])c(=O)oc2ccccc12,0.93%
5,S=c1[nH]nc(-c2ccncc2)n1/N=C/c1ccccc1Cl,-3.11%
6,CN(C)c1cc(-c2ccc(F)cc2)oc(=O)c1Cl,-0.75%
7,Cc1nnc(SCC(=O)N2CCc3ccccc3C2)s1,7.65%
8,Cc1ccc(OCCOCCOc2ccc(Br)cc2/C=N\NC(=O)c2ccncc2)cc1,-13.6%
9,Nc1ccccc1Sc1cc(Cl)nnc1Cl,14.4%
10,CCCN(CCC)S(=O)(=O)c1ccc(C(=O)NNC(=O)c2cc(OC)c(OC)c(OC)c2)cc1,2.82%
11,Cc1ccc(SC(C)C(=O)NCc2ccc(F)cc2)cc1 (stereo unspecified),-10%
12,CCOC(=O)CSc1ccccn1,-0.12%
13,CC/C=C/C(=O)N1CC2(CC(c3cccc(NC(=O)CC)c3)=NO2)C[C@H]1C(N)=O (stereo partly specified),-2.66%
14,O=C(Cn1cnc([N+](=O)[O-])n1)NCCc1ccccc1,-6.67%
15,CN(c1ccc(OCC(=O)NC2=NCCS2)cc1)S(=O)(=O)c1ccc(F)cc1,-4.51%
16,COc1ccc(S(=O)(=O)N2CCC(C(=O)OCC(=O)c3ccccc3)CC2)cc1[N+](=O)[O-],0.56%
17,O=C(CSc1nnnn1-c1ccc(O)cc1)c1ccc(F)cc1,-1.4%
18,CN(C(=O)c1c(Cl)cnn1C)C12CC3CC(CC(C3)C1)C2,-15.4%
19,COc1ccc(C(C)=O)cc1CSc1nc2nc(C)cc(C)n2n1,-1.59%
20,COc1ccc(Cl)cc1CSc1ncn[nH]1,-8.18%
21,COc1ccc(C(=O)Nc2ccc(F)cc2F)cc1,-13.8%
22,Cc1ccc(CN2CCN(Cc3cn(C)nc3-c3ccccc3)CC2CCO)o1 (stereo unspecified),0.78%
23,CC(C)(C)NC(=O)c1cccc(NC(=O)Cc2ccc(Br)cc2)c1,-6.49%
24,Cn1nnc(NC(=O)CSc2ncn[nH]2)n1,-4.19%

row,SMILES,inhibition
1,CCn1c(=O)c2cc(C(=O)Nc3cccc(C(C)=O)c3)sc2c2ccccc21,-4.44%
2,CN1CCN(c2ncc3c(n2)CC(c2ccccc2F)CC3=O)CC1 (stereo unspecified),-5.02%
3,Cc1ccc(NC(=S)NCCN2CCOCC2)cc1,-1.01%
4,S=C(Nc1ccc(Br)cc1Cl)N1CCC2(CC1)OCCO2,-1.42%
5,Cc1ccc(C(=O)Nc2sc(Cc3ccc4c(c3)OCO4)c(C)c2C(N)=O)cc1,2.74%
6,CCOC(=O)CSc1nc(C)cc2c1C(=O)OC2,-3.04%
7,C=CCN(C(=O)Nc1ccc2oc(C)nc2c1)c1ccccc1,-2.2%
8,COc1ccc(N2CCN(C(=O)CNC(=O)c3ccc(C(C)(C)C)cc3)CC2)cc1,12.8%
9,CC1(C)CC(=O)c2cnc3nc4ccccc4n3c2C1,-14.5%
10,N#Cc1c(C(F)(F)F)cc(-c2cccs2)nc1N1CCCCC1,-5.35%
11,CCN(CC)C(=O)N(CC)Cc1ccccc1,-4.01%
12,Cc1ccc(N(C(=O)Cc2cccs2)C(C(=O)NCC2CCCO2)c2ccncc2)cc1 (stereo unspecified),0.6%
13,O=C(Nc1nnc(COc2ccccc2)s1)Nc1ccccc1F,1.51%
14,CCOc1cc(NC(=S)NCCCN(C)C)c(OCC)cc1NC(=O)C1CC1,-9.76%
15,Cc1cc(C)cc(C(=O)NC2C(=O)N3C(C(=O)O)=C(CSc4nnc(C)s4)CSC23)c1 (stereo unspecified),-12%
16,CSc1nc(-c2ccco2)nn1C(=O)c1ccccc1Cl,0.04%
17,O=C(CC1C(=O)NCCN1Cc1ccc(-c2ccccc2)cc1)NCC1CCOCC1 (stereo unspecified),-6.7%
18,NS(=O)(=O)c1ccc(CCNC(=O)CCCn2c(SCC(=O)N3CCCC3)nc3ccsc3c2=O)cc1,-6.72%
19,CCNC(=S)NNC(=O)C1CCN(Cc2ccccc2)CC1,-3.23%
20,CCN(C(=O)CSc1nnc2ccccn12)C1CCS(=O)(=O)C1 (stereo unspecified),2.43%
21,Cc1cc(C)n2nc(C(=O)N3CCN(Cc4ccc5c(c4)OCO5)CC3)nc2n1,-9.34%
22,CS(=O)(=O)n1nc(-c2ccco2)nc1N,1.66%
23,CCOC(=O)N/N=C1\CC(C)S(=O)(=O)c2ccc(Cl)cc21 (stereo unspecified),28.2%
24,CC(C)Oc1ccc(CCC(=O)NNC(=S)NCc2ccccc2)cc1,5.08%
